The source made the active and inactive calls. The rule behind the calls is not given here.
Key:
[1] = molecular target: cAMP-dependent protein kinase catalytic subunit alpha (Homo sapiens, UniProt P17612); assay: Inhibition of PKAalpha
[2] = molecular target: Mitogen-activated protein kinase 11 (Homo sapiens, UniProt Q15759); assay: Inhibition of P38beta
[3] = molecular target: Proto-oncogene tyrosine-protein kinase receptor Ret (Homo sapiens, UniProt P07949); assay: Inhibition of RET
[4] = molecular target: Vascular endothelial growth factor receptor 3 (Homo sapiens, UniProt P35916); assay: Inhibition of VEGFR3
[5] = molecular target: Cyclin-dependent kinase 9 (Homo sapiens, UniProt P50750); assay: Inhibition of CDK9
Hepatocyte = assay: Metabolic stability in rat hepatocytes assessed as intrinsic clearance at 1 uM; type: cell-based; settings: Liver
[6] = Cmax in nu/nu mouse at 10 mg/kg, po administered as single dose; type: ADME, organism-based; set-up: dose 10 mg/kg, route oral; settings: in vivo
In short: (§1)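 Single iv or oral dose in 5% dextrose to overnight-fasted animals. Nu/Nu mice: males, 3 per route, saphenous bleeds to 24 h. Han-Wistar rats: males, 3 per route, jugular bleeds to 24 h. Beagle dogs: 2 per sex, iv and po crossover 2 weeks apart, jugular bleeds to 48 h. Plasma by LC/MS/MS; noncompartmental parameters, AUC by linear trapezoid with extrapolation.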

Rattus norvegicus [7] = assay: AUC (0 to infinity) in Wistar rat at 10 mg/kg, iv administered as single dose; type: ADME, organism-based, Plasma; set-up: time infinity, dose 10 mg/kg, route intravenous; settings: in vivo; in short: as §1
[8] = Clearance in Wistar rat at 10 mg/kg, iv administered as single dose; type: ADME, organism-based; set-up: dose 10 mg/kg, route intravenous; settings: in vivo; in short: as §1
[9] = Renal clearance in Wistar rat at 10 mg/kg, iv administered as single dose; type: ADME, organism-based, Kidney; set-up: dose 10 mg/kg, route intravenous; settings: in vivo, read-out: CL_renal (converted)
In short: (§2)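 Overnight-fasted male Han-Wistar rats got a single 10 mg/kg iv dose in 5% dextrose, three per leg. Jugular blood was drawn from 0.083 to 24 h. Urine was collected over 0–6 and 6–24 h. Plasma and urine were assayed by LC/MS/MS and analysed noncompartmentally. Vss = CL·MRT.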

[10] = Volume of distribution at steady state in Wistar rat at 10 mg/kg, iv administered as single dose; type: ADME, organism-based; set-up: dose 10 mg/kg, route intravenous; settings: in vivo, read-out: Vdss; in short: as §2
[11] = AUC (0 to infinity) in Beagle dog at 5 mg/kg, iv administered as single dose; type: ADME, organism-based, Canis lupus familiaris; set-up: time infinity, dose 5 mg/kg, route intravenous; settings: plasma; in short: as §1
[12] = Half life in Beagle dog at 5 mg/kg, iv administered as single dose; type: ADME, organism-based, Canis lupus familiaris; set-up: dose 5 mg/kg, route intravenous; settings: in vivo; in short: as §1
[13] = Tmax in Beagle dog at 10 mg/kg, po administered as single dose; type: ADME, organism-based, Canis lupus familiaris; set-up: dose 10 mg/kg, route oral; settings: in vivo
In short: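 Overnight-fasted Beagle dogs, 2 per sex, in a crossover design: 5 mg/kg iv and 10 mg/kg po, two weeks apart, in 5% dextrose. Jugular blood was drawn up to 48 h, and urine was collected over 0–8, 8–24 and 24–48 h. Samples were assayed by LC/MS/MS and analysed noncompartmentally.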

[14] = AUC (0 to infinity) in Beagle dog at 10 mg/kg, po administered as single dose; type: ADME, organism-based, Canis lupus familiaris; set-up: time infinity, dose 10 mg/kg, route oral; settings: plasma; in short: as §1
[15] = Antiproliferative activity against human […] cells after 72 hrs by luciferase based assay; type: functional, cell-based
In short: (§3)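 Cells seeded at 2500–5000/well in complete medium (RPMI1640, McCoy's or DMEM with 10% FCS, by line); compound added after 24 h, 72 h at 37 °C, 5% CO2.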

L-363 = assay: Antiproliferative activity against human L363 cells after 72 hrs by luciferase based assay; type: functional, cell-based; settings: L-363, 72 h; in short: as §3
SW48 = assay: Antiproliferative activity against human SW48 cells after 72 hrs by luciferase based assay; type: functional, cell-based; settings: SW48, 72 h; in short: as §3
OPM-2 = assay: Antiproliferative activity against human OPM2 cells after 72 hrs by luciferase based assay; type: functional, cell-based; settings: OPM-2, 72 h; in short: as §3
NHDF = assay: Antiproliferative activity against human NHDF cells after 72 hrs by luciferase based assay; type: cell-based
[16] = Antiproliferative activity against mouse NIH/3T3 cells after 72 hrs by luciferase based assay; type: cell-based; settings: NIH3T3, 72 h; in short: as §3
HeLa [17] = assay: Inhibition of DNA synthesis in human HeLa cells at 3 uM assessed as bromodeoxyuridine incorporation; type: functional; set-up: scale not given: the % may be the effect or the level left
In short: (§4)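 Logarithmically growing HeLa cells exposed to 3 µM for set times, labelled with 50 µM BrdU, fixed in 70% ethanol. DNA content by propidium iodide with RNase A, 30 min at 37 °C; BrdU by FITC anti-BrdU after 2N HCl denaturation; percent positive cells by FACS.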

HeLa [18] = assay: Inhibition of DNA synthesis in human HeLa cells at 3 uM assessed as bromodeoxyuridine incorporation after 24 hrs; type: functional; set-up: scale not given: the % may be the effect or the level left; in short: as §4
[19] = molecular target: T1, Cell division cycle 7-related protein kinase (Homo sapiens, UniProt O00311); assay: Inhibition of human Cdc7 in human A2780 cells assessed as inhibition of Ser40 phosphorylation of Mcm2 protein after 4 hrs; type: cell-based
In short: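 A2780 cells exposed for 4 h to a range of concentrations, then lysed in 50 mmol/L Tris-HCl pH 6.8, 1% SDS, 1 mmol/L DTT and sonicated 10 s. 15 µg protein per lane ([…]) was taken for Western blot with phospho-specific antibodies to MCM2 Ser40 and Ser53.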

[20] = molecular target: T1, Cell division cycle 7-related protein kinase; assay: Inhibition of human Cdc7 in human A2780 cells assessed as inhibition of Ser53 phosphorylation of Mcm2 protein at 3 uM up to 24 hrs; type: cell-based
In short: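 Time course in A2780 cells held at 3 µM for up to 24 h. Extracts were made in 50 mmol/L Tris-HCl pH 6.8, 1% SDS, 1 mmol/L DTT with 10 s sonication, loaded at 15 µg per lane, and immunoblotted with antiphosphopeptide antibodies to MCM2 Ser40 and Ser53. Cleaved caspase 3 was also probed.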

Cytochrome P450 2C9 = Cytochrome P450 2C9 (Homo sapiens, UniProt P11712); assay: Inhibition of human CYP2C9; type: ADME
Cytochrome P450 3A4 = Cytochrome P450 3A4 (Homo sapiens, UniProt P08684); assay: Inhibition of human CYP3A4; type: ADME
Mus musculus = assay: Inhibition of human Cdc7 in human A2780 cells xenografted in CDI nu/nu mouse assessed as inhibition of Ser53 phosphorylation of Mcm2 protein at 60 mg/kg, po first dose administered at 6 hrs and second dose 3 hrs after first dose by Western blot; type: functional, organism-based; set-up: dose 60 mg/kg
In short: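 A2780 human ovarian carcinoma grown subcutaneously in CDI nu/nu mice. Two oral doses of 60 mg/kg were given within 6 h, the second 3 h after the first. Tumors were explanted and analysed by Western blot for MCM2 phosphorylated at Ser40 and Ser53, with total MCM2 and tubulin as loading controls. Vehicle-treated tumors served as controls.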

[21] = molecular target: Protein kinase C beta type (Homo sapiens, UniProt P05771); assay: Inhibition of PKCbeta
[22] = molecular target: Cyclin-dependent kinase 5/CDK5 activator 1 (Homo sapiens, UniProt Q00535); assay: Inhibition of CDK5/p25; type: protein-complex assay
[23] = molecular target: Cyclin-dependent kinase 4 (Homo sapiens, UniProt P11802); assay: Inhibition of CDK4
[24] = Cmax in Wistar rat at 20 mg/kg, po administered as single dose; settings: in vivo
Rattus norvegicus [25] = assay: Oral bioavailability in Wistar rat at 20 mg/kg, po administered as single dose; settings: in vivo

T1 sequence (O00311 whole entry, looked up): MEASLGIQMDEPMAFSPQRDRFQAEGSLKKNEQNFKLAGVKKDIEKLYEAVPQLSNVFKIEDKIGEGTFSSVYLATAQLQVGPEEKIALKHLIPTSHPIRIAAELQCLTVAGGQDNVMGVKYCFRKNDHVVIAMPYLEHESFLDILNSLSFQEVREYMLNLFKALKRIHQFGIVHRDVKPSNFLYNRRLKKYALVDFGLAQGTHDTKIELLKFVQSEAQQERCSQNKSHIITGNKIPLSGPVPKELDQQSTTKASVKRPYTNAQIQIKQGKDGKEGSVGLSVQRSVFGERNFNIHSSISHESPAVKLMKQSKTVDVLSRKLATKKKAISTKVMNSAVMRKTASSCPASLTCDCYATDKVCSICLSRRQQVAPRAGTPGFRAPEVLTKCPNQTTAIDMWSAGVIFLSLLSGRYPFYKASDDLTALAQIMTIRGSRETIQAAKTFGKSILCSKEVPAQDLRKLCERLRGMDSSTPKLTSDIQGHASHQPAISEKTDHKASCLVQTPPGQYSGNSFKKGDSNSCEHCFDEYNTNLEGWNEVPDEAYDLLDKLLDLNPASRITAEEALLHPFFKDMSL
Cyclin-dependent kinase 9, sequence (P50750 whole entry): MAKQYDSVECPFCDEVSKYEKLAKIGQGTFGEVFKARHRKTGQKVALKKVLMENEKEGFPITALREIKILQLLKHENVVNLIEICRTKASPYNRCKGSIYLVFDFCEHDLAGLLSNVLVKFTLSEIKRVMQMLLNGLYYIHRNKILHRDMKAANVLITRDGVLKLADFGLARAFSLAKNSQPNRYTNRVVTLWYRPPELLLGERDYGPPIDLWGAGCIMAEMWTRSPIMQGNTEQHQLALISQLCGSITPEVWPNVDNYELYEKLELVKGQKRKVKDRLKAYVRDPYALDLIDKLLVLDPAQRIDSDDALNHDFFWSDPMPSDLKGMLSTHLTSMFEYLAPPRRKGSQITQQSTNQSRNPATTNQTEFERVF
Protein kinase C beta type, sequence (P05771 whole entry): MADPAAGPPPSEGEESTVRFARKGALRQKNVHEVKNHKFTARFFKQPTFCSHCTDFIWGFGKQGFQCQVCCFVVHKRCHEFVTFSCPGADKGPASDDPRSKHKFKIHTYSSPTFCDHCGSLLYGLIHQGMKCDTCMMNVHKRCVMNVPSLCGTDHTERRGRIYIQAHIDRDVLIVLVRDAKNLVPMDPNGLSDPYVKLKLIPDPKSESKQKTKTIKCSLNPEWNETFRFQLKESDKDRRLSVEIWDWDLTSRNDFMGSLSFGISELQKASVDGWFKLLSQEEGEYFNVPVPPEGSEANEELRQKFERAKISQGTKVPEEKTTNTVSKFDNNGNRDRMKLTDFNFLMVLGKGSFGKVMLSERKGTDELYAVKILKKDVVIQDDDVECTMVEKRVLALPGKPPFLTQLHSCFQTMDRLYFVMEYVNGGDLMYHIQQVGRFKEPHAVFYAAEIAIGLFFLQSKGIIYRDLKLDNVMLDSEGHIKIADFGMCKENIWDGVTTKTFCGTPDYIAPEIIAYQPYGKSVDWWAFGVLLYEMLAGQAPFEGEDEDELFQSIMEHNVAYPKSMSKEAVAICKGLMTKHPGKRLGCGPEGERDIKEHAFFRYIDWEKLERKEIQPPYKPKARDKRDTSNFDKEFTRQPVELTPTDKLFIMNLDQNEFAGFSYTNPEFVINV
Cytochrome P450 3A4, sequence (P08684 whole entry): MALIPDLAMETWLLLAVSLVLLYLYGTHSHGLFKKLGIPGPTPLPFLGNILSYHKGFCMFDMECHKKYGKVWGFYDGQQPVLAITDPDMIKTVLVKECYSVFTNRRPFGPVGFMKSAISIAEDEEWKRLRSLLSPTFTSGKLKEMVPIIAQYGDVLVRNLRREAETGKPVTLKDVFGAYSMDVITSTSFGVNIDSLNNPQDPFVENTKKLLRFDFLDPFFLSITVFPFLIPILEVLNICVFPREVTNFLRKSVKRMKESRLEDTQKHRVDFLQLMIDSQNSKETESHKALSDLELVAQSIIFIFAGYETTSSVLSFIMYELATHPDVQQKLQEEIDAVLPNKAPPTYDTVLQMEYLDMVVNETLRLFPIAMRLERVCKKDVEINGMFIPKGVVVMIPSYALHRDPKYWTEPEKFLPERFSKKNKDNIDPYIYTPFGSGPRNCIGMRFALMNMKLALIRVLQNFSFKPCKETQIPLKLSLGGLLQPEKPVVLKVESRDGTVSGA
Mitogen-activated protein kinase 11, sequence (Q15759 whole entry): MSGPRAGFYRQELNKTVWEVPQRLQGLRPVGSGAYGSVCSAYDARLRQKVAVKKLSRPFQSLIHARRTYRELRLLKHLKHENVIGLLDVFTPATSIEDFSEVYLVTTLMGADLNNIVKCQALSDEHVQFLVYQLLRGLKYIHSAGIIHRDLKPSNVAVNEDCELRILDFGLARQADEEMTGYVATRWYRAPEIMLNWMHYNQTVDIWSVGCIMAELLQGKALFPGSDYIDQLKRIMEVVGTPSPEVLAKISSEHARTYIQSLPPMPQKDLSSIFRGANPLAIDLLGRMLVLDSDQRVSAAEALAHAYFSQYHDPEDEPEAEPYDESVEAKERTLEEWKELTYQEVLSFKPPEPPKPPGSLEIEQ
Vascular endothelial growth factor receptor 3, sequence (P35916 whole entry): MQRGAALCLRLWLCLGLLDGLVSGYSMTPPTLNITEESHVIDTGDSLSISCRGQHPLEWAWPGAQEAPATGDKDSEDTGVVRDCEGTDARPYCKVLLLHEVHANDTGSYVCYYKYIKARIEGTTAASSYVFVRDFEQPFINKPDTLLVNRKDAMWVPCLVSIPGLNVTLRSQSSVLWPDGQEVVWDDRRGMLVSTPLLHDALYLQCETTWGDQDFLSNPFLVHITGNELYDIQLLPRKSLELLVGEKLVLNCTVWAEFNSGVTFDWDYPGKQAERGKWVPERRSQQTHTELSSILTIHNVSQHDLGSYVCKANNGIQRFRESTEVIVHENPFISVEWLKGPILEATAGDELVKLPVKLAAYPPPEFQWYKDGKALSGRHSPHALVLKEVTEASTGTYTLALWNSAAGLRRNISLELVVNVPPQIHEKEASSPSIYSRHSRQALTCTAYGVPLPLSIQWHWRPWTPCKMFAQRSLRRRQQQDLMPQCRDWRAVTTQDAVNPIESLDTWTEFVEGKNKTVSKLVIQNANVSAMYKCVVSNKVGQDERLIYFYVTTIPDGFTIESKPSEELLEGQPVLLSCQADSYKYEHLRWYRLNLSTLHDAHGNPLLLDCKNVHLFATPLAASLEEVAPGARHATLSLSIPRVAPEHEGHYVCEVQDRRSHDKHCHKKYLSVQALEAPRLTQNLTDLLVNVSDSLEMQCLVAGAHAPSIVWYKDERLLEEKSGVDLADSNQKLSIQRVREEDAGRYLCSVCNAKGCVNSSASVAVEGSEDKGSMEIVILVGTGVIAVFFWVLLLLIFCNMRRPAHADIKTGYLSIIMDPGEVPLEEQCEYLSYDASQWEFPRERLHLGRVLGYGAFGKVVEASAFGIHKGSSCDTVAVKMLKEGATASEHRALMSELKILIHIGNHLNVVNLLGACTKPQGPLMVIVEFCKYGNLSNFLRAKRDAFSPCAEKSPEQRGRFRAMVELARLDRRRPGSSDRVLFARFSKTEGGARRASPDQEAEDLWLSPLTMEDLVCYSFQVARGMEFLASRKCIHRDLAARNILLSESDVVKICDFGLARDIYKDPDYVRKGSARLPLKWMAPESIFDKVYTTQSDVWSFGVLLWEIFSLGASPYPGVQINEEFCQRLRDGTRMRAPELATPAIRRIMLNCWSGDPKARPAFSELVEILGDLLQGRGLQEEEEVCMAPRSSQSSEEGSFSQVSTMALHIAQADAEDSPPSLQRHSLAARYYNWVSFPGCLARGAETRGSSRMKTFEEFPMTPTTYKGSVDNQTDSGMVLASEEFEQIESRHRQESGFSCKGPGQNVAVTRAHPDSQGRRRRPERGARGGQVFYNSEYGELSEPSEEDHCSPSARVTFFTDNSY
Cyclin-dependent kinase 5/CDK5 activator 1, sequence (Q00535 whole entry): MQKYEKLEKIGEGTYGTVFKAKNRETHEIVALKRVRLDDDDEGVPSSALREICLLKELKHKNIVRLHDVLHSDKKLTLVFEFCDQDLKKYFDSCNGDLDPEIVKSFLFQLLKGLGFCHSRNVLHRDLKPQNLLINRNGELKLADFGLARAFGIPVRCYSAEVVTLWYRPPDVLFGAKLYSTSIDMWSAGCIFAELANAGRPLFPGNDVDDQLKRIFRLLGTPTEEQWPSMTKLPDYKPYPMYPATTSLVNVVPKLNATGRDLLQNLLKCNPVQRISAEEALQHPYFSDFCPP
Cyclin-dependent kinase 5/CDK5 activator 1, sequence (Q15078 whole entry, further chain): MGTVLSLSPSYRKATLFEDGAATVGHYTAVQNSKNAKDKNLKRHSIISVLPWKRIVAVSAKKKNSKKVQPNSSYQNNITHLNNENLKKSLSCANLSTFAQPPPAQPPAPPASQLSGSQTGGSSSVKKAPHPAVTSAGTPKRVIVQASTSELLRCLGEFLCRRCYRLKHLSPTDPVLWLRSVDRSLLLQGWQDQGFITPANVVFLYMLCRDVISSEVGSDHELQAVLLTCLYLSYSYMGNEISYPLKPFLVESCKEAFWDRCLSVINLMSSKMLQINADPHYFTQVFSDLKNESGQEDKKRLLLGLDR
Cyclin-dependent kinase 4, sequence (P11802 whole entry): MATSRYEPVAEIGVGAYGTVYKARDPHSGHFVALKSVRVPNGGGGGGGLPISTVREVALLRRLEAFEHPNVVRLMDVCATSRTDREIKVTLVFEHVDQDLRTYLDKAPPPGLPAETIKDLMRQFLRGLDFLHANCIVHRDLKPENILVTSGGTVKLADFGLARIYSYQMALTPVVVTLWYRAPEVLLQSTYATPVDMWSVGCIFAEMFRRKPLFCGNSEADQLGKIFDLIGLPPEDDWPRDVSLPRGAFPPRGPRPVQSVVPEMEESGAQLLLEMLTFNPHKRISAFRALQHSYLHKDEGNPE

Compound: Nc1nccc(-c2cc3c([nH]2)[C@@H](CCF)CNC3=O)n1
- IC50 [1]: > 4000 nM
- IC50 [2]: > 4000 nM
- IC50 [3]: > 4000 nM
- IC50 [4]: > 4000 nM
- IC50 [5]: 28 nM
- CL (mL.min-1.kg-1) (Hepatocyte): 5
- Cmax [6]: 2600 nM
- AUC (Rattus norvegicus [7]): 19.9 µM·h
- clearance [8]: 30 mL/min/kg
- CL renal [9]: 18.3 mL/min/kg
- Vd [10]: 2.1 L/kg
- AUC(0-inf) [11]: 6.3 µM·h
- half-life [12]: 36 min
- Tmax [13]: 18 min
- AUC(0-inf) [14]: 6.4 µM·h
- IC50 [15]: 400 nM
- IC50 (L-363): 1300 nM
- IC50 (SW48): 900 nM
- IC50 (OPM-2): 3700 nM
- IC50 (NHDF): 1600 nM
- IC50 [16]: 2500 nM
- Activity (HeLa [17]): 35%
- Activity (HeLa [18]): 3%
- MED [19]: 0.6 µM
- Activity [20]: Active
- Activity (Cytochrome P450 2C9): Not Active
- Activity (Cytochrome P450 3A4): Not Active
- Activity (Mus musculus): Active
- IC50 [21]: 1150 nM
- IC50 [22]: 1620 nM
- IC50 [23]: > 4000 nM
- Cmax [24]: 2000 nM
- F (Rattus norvegicus [25]): 33%
